This is one part of the list. A number with no mark means an inactive call. Activity calls are given as the source filed them.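 The calls were made as follows, unless noted: active = mean of duplicate thallium-flux fluorescence ratios in parental host cells more than 5 SD below the buffer control mean (cut at about 0.38 in these data); inactive = the rest.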
Tests used:
[1] = target: Potassium voltage-gated channel subfamily KQT member 1 (Homo sapiens) (UniProt P51787); assay: KCNQ1 potassium channel inhibitors, confirmation, cell-based, Tl flux, duplicate (AID 588353;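 active = primary screen active, with duplicate mean exceeding buffer control mean plus 3 SD of buffer wells, cut at about 28% in these data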;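 also: 0% = buffer control ratio and 100% = XE991 inhibitor control ratio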); conditions: KCNQ1 cell line, FluxOR thallium flux fluorescence, at 10 µM, hits give high values
Chain of Potassium voltage-gated channel subfamily KQT member 1 (Homo sapiens) (P51787 whole entry, looked up): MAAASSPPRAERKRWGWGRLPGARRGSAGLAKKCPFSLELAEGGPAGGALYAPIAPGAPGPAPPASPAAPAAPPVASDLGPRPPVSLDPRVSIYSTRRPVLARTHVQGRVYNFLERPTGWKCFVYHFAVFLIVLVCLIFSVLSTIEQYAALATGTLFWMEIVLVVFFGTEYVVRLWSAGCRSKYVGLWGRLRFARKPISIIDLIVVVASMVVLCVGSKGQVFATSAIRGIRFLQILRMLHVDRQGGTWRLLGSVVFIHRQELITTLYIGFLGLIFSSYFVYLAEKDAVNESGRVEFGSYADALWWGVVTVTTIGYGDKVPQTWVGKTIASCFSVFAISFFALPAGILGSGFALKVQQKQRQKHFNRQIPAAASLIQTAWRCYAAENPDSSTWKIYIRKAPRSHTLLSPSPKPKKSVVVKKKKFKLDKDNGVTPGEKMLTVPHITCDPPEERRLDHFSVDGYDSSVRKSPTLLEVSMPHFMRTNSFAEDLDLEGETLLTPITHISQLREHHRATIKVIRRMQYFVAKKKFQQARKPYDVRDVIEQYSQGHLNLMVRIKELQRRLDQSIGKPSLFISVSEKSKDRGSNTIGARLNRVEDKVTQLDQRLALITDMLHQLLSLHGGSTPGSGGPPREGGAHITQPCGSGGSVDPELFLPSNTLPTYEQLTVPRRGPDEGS
Outline: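 Material: stable KCNQ1-expressing CHO cell line. Incubation: compound exposure 20 min at room temperature. Replication: duplicates, mean used. Control set: buffer and XE991. Evaluation: percent inhibition relative to buffer and XE991. Reagent: Tl2SO4 plus K2SO4 stimulus, each 12.5 mM in 5x stock. Measured by: thallium-sensitive FluxOR dye fluorescence.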

[2] = thallium flux effects in parental CHO cells, counter-screen for KCNQ1 inhibitor project, cell-based, Tl flux (AID 588366); conditions: parental CHO-K1, FluxOR thallium flux fluorescence ratio; at 10 µM; hits give low values; zero means no signal rise above baseline;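 also: ratio is peak minus minimum fluorescence divided by baseline fluorescence; actives read low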
Outline: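 material = parental CHO-K1 cells lacking KCNQ1 channel expression | schedule = FluxOR dye loading 90 min, compound exposure 20 min, room temperature | technique = kinetic Tl+ flux fluorescence with FluxOR dye | controls = assay buffer-only wells as negative controls | replicates = each compound tested in duplicate wells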

[3] = target: Potassium voltage-gated channel subfamily KQT member 2 (Rattus norvegicus) (UniProt O88943); assay: KCNQ2 channel inhibition, selectivity assay for KCNQ1 inhibitor project, cell-based (AID 651746;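 active = mean percent inhibition of the KCNQ2 thallium signal more than 5 SD above the buffer-only control wells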;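 as to inhibition: 0% = buffer control wells and 100% = XE-991 inhibitor control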); conditions: KCNQ2 cells, FluxOR thallium flux fluorescence, at 10 µM; hits give high values
Chain of Potassium voltage-gated channel subfamily KQT member 2 (Rattus norvegicus) (O88943 whole entry, looked up): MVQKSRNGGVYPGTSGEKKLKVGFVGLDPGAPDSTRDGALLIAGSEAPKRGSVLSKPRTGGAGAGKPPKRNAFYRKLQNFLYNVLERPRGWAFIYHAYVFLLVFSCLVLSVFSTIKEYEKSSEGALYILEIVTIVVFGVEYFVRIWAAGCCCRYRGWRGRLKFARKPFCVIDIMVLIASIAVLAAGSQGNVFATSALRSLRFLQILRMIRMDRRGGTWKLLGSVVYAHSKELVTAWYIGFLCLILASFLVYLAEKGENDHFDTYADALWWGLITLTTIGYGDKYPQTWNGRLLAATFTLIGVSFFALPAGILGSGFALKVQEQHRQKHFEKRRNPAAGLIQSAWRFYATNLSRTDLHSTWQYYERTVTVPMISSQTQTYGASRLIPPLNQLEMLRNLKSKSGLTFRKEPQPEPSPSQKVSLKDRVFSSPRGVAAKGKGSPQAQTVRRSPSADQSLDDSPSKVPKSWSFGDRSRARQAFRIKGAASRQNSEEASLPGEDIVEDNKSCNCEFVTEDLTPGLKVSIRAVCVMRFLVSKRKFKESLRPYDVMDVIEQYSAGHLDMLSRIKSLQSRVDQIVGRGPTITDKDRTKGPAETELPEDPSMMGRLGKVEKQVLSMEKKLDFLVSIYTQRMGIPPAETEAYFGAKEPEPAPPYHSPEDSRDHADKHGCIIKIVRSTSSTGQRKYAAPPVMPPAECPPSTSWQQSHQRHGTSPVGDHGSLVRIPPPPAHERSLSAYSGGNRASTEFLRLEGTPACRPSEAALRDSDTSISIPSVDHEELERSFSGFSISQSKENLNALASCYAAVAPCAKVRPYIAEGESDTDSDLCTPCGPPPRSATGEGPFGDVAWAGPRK

[4] = target: Potassium voltage-gated channel subfamily E member 1 (Homo sapiens) + Potassium voltage-gated channel subfamily KQT member 1 (Homo sapiens) (UniProt P15382+P51787); assay: KCNQ1/KCNE1 channel inhibition, selectivity assay for KCNQ1 inhibitor project, CHO-K1 cells, thallium flux, FluxOR (AID 652147;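 active = mean percent inhibition of duplicate wells above the buffer-only control mean plus 3 SD of those controls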;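 as to inhibition: 0% = buffer only wells and 100% = XE-991 inhibitor control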); conditions: FluxOR thallium flux fluorescence, at 10 µM; hits give high values
Chain of Potassium voltage-gated channel subfamily E member 1 (Homo sapiens) + Potassium voltage-gated channel subfamily KQT member 1 (Homo sapiens) (P51787 whole entry, looked up): as the sequence (P51787 whole entry, looked up) above
Outline: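 Assay system: KCNQ1/KCNE1 cells | Timing: FluxOR dye loading 90 min, compound exposure 20 min, both room temperature | Detection: Kinetic FluxOR thallium-sensitive fluorescence, 1 Hz sampling, 150 s post-stimulus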

SMILES	inhibition [1]	fluorescence ratio (Tl flux) [2]	inhibition [3]	inhibition [4]	outcome [3]	outcome [4]
Cc1cccc(-c2nc3ccc(C(=O)NCCN4CCN(C)CC4)cc3nc2-c2cccc(C)c2)c1	63% (active)	0.34 (active)	107% (active)	118% (active)		
CN(c1cccc(NC(=O)Nc2ccc(Cl)cc2)c1)S(C)(=O)=O	59.5% (active)	0.545		42.5% (active)	inactive	
O=C(NCCc1ccccc1)c1ccc2c(c1)N(Cc1ccccc1)CCS2	71.5% (active)	0.426	101% (active)	72% (active)		
CS(=O)(=O)N(CC(=O)Nc1ccc(Cl)c(Cl)c1)C1CCCCC1	56.5% (active)	0.476	63.3% (active)			inactive
Cc1nn(C)cc1N1C(=O)c2cccc3c(N)ccc(c23)C1=O		0.006 (active)			inactive	inactive
Cc1ccc(N2CCN(S(=O)(=O)c3ccc(F)cc3)CC2)c(C)c1	79% (active)	0.406	94% (active)	69.5% (active)		
CSc1nccc(NC(=O)c2ccc(C(C)(C)C)cc2)n1	153% (active)	0.366 (active)	105% (active)	144% (active)		
O=C(Nc1ccc(Cl)cc1)Nc1ccc(Oc2cccnc2)nc1	56% (active)	0.487				inactive
CCOc1ccc(CN2CCN(Cc3c[nH]c4ccccc34)CC2)cc1	0% [the number is a placeholder, only the call stands]	0.441		40% (active)	inactive	
CCc1cc(C(c2ccccc2OC)N2CCOCC2)c(NC(=O)c2ccccc2)s1 (stereo not given)	102% (active)	0.335 (active)		132% (active)		
CCCN1Cc2cccc(C(=O)NCc3ccccc3)c2C1=O	83% (active)	0.478		80% (active)	inactive	
CCOC(=O)c1c(NC(=O)C(C)Sc2c[nH]c3ccccc23)sc2c1CCC2 (stereo not given)	124% (active)	0.415	105% (active)	155% (active)		
O=C1CCc2cc(S(=O)(=O)N3CCC(C(=O)NCc4ccccc4Cl)CC3)ccc2N1	0% [the number is a placeholder, only the call stands]	0.447			inactive	inactive
Oc1ccc2ccc3cccc[n+]3c2c1		0.012 (active)			inactive	inactive
COC(=O)c1cc(NC(=O)c2cc(C(C)(C)C)nn2Cc2cccc(C)c2)ccc1N1CCOCC1	77% (active)	0.333 (active)	80.3% (active)	154% (active)		
O=C(Nc1nnc(S(=O)(=O)N2CCCCCC2)s1)c1cccc(Br)c1	57% (active)	0.485			inactive	inactive
O=C(NCC(F)(F)F)Nc1nnc(C(F)(F)F)s1	26% (active)	0.557			inactive	inactive
Cn1nc(-c2ccc(Cl)cc2)c2cc(C(=O)NCc3ccco3)sc21	70.5% (active)	0.454	103% (active)			inactive
N#Cc1c(/N=C/N2CCCC2)oc(-c2ccccc2)c1-c1ccccc1	70% (active)	0.445	74.3% (active)	79% (active)		
Cc1nnc(SC(C(=O)Nc2cc(Cl)cc(Cl)c2)c2ccccc2)[nH]c1=O (stereo not given)	43% (active)	0.471				inactive
COc1cccc(-c2cnc(OC(C)(C)C)nc2OC(C)(C)C)c1	75% (active)	0.462	61% (active)	94.5% (active)		
S=C(Nc1cccc(Cl)c1)Nc1ccc2c(c1)OCCO2	81% (active)	0.444		47% (active)	inactive	
Fc1cc(Br)ccc1NC(=S)Nc1cccnc1	33% (active)	0.539			inactive	inactive
Cc1ccccc1C(=O)OC1OC(=O)C(Cl)=C1Nc1ccccc1 (stereo not given)	79% (active)	0.434		65% (active)		
Fc1ccc2[nH]c3c(N4CCSCC4)ncnc3c2c1	162% (active)	0.362 (active)			inactive	inactive
Cc1cccc(CSc2ccc(-c3cccs3)nn2)c1	78% (active)	0.42	114% (active)	112% (active)		
O=C1CCCN1CCCNC(=S)Nc1ccc(F)c(Cl)c1	51% (active)	0.445	72.7% (active)	58.5% (active)		
COC(=O)c1ccc(NC(=O)Nc2ccc(C)cc2)cc1	62.5% (active)	0.504			inactive	inactive
Cc1cccc(NC(=S)Nc2ccc(Cl)c(Cl)c2)c1	49% (active)	0.565			inactive	inactive
